# Compound activity from PubChem BioAssay.
# The full list was thinned out, with hits kept by preference.
# TRPML3 ag: human TRPML3 channel agonists, primary screen, cell-based, HEK293 TRPML3-YFP, Fluo-8 calcium fluorescence, 3 µM; activation, % at 3 µM; Mucolipin-3 (Homo sapiens), Q8TDD5; 100% = the carbachol control signal; 220,000 compounds, 0.29% hits;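 active = activation above its plate's cutoff, the mean activation of the plate's test wells plus 3 SD, cut at about 12% in these data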;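 note: 0% = DMSO only wells and 100% = carbachol wells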
#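 Material: HEK293 cells stably carrying human TRPML3-YFP; compound dosing: single dose, 3 µM final nominal compound, 0.3% DMSO final; incubation: 1-h 37 °C dye load, 5-s basal, 120-s post-compound reads; technique: Fluo-8 intracellular calcium fluorescence, excitation 470-495 nm, emission 515-575 nm; read-out basis: percent activation from peak-to-basal fluorescence ratio, scaled between DMSO and carbachol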
# TRPN1 ag: zebrafish TRPN1 channel agonists, primary screen, cell-based, HEK293, calcium fluorescence; transient receptor potential cation channel N1 (TRPN1/NompC), Danio rerio; HEK293 zebrafish TRPN1-YFP, Fluo-8 calcium fluorescence; 100% = response to 87 µM carbachol; activation, % at 3 µM; 220,000 compounds, 0.18% hits; AID 1424, 2008;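 active = activation above its plate's cutoff, the mean activation of test wells on that plate plus 3 SD, cut at about 19% in these data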;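 note: 0% = DMSO alone and 100% = 87 µM carbachol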
#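 Material: zebrafish TRPN1-YFP in HEK293 cells. Doses: one dose of 3 µM, 0.3% DMSO. Incubation: dye 1 h 37 °C plus 30 min RT. Measured by: intracellular calcium fluorescence with Fluo-8.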
# Calb biofilm kill: clotrimazole potentiators killing C. albicans biofilm, primary screen, 4-compound mixtures; C. albicans biofilm persisters + clotrimazole, fluorescence viability; primary screen in compound mixtures of four per well; inhibition, % at 7.6 µM; 120,000 compounds, 0.02% hits; AID 1242, 2008;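 active = inhibition above 30.3% in the primary screen of four-compound pools, then above 30% when the compound was retested; inconclusive = passed the primary limit but could not be retested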;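 note: compounds exposed to preformed 24 h biofilms for 48 h; 0% = untreated biofilm control and 100% = clotrimazole plus chlorhexidine kill blank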
#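 Test system: C. albicans CAF4-2 wild-type biofilms; buffer or medium: RPMI/MOPS medium, pH 7.0; schedule: 24 h biofilm formation, then 48 h compound exposure, 37 °C; detection: Alamar Blue fluorescence; measure: percent inhibition of biofilm viability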
# ABCG2 inh: ABCG2 efflux pump inhibitors, primary screen, multiplex with ABCB1, IgMXP3 cells, flow cytometry | inhibition, % at 6.6 µM | Broad substrate specificity ATP-binding cassette transporter ABCG2 (Homo sapiens), Q9UNQ0 | JC-1 efflux | 190,000 compounds, 0.1% hits;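 active = inhibition above 80%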;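 note: 0% = DMSO and 100% = nicardipine control wells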
#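 Test system: ABCG2 IgMXP3 and barcoded ABCB1 CCRF-Adr cell mix; Schedule: cells with compound and JC-1, 10 min at 25 °C, rotating, no wash; Technique: flow cytometry of retained JC-1 fluorescence; Measure: % inhibition of efflux relative to nicardipine and DMSO; Controls: nicardipine high and DMSO low controls.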
# ROMK mod: ROMK potassium channel modulators, primary screen, cell-based, thallium flux, MLSMR library. B-score at 10 µM. AID 1918, 2009. ATP-sensitive inward rectifier potassium channel 1 (Homo sapiens), P48048. Tet-inducible ROMK, thallium flux fluorescence; actives lie on both sides. 130,000 compounds, 2% hits;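 active = signal ratio slope over the read window, or its plate-corrected B-score, at least 3 SD from the plate mean, either direction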;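 note: B-score of the F/F0 ratio slope over 7 to 12 s after thallium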
# ABCB1 inh: ABCB1 efflux pump inhibitors, primary screen, cell-based, multiplex, flow cytometry, ABCG2 counter-screen; CCRF-Adr cells, JC-1 efflux; 190,000 compounds, 0.067% hits; inhibition, % at 6.6 µM; in the data active = inhibition above about 40%;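 note: 0% = vehicle and 100% = reference inhibitor; higher value means more JC-1 retained so stronger ABCB1 efflux block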
# ROMK retest: ROMK channel modulator hit retest, confirmation, cell-based, thallium flux, duplicate, resupplied hits; fluorescence ratio; active compounds read low; 3,000 compounds, 54% hits; normalized thallium flux (F/F0 slope) at 10 µM; AID 1917, 2009; shares compounds with ROMK mod;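 active = Flux at 10 µM at least 3 SD below or above vehicle control mean in one or both replicates; inconclusive = no clear call, values can overlap the other calls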
# The depositor's hits bear a star; ? = inconclusive; . = no result given.
SMILES,TRPML3 ag,TRPN1 ag,Calb biofilm kill,ABCG2 inh,ROMK mod,ABCB1 inh,ROMK retest
CCC(C)n1c(SCc2ccccc2)nc2ccsc2c1=O (centres undefined),0,0,17,9,0.75,0,.
COCCCNC(=S)N1CCC(NC(=O)Nc2ccc(C)cc2)CC1,0,0,20,-1,-0.92,0,.
COc1ccc(NC(=O)N2CCC(CO)(CC3CCCCO3)CC2)c(OC)c1 (centres undefined),1,1,20,.,.,.,.
O=[N+]([O-])c1cc(-c2ncccn2)c([N+](=O)[O-])s1,-1,-2,12,2,-1.2,0,0.06*
Cc1onc(-c2ccccc2)c1C(=O)NCc1ccc2c(c1)OCO2,0,1,.,30,0.38,1,.
CCCS(=O)(=O)c1nnnn1-c1cccc(OC)c1,5,1,.,1,-8.4*,0,0.046*
COc1cccc(CNC(=O)C2CCN(Cc3cnn(-c4ccccc4)c3-n3cccc3)CC2)c1,0,1,.,-2,-3.5*,2,0.055*
O=C(NC1CCCC1)C1CCN(C(=O)c2ccc(-c3ccccc3)cc2)CC1,1,2,28,1,.,0,.
COc1ccc(/C=C/C(=O)Nc2cccc(F)c2)cc1S(=O)(=O)N1CCOCC1,2,3,15,2,-0.86,1,0.064*
COc1cc(/C=C/C(=O)OC(C)C(=O)Nc2c(C)n(C)n(-c3ccccc3)c2=O)ccc1OCC#N (centres undefined),1,0,11,5,-0.32,1,.
ClCC1CN(Cc2ccccc2Cl)CCO1 (centres undefined),1,1,5,1,-0.33,3,.
Cc1cc(C(=O)OCC(=O)NCc2ccco2)c(C)n1-c1ccc(F)cc1,0,0,.,2,5.1*,0,0.09
Cc1cc(C)n(-c2ccc(C(=O)OCC(=O)Nc3ccc(S(=O)(=O)N4CCCCC4)cc3)cc2)n1,1,-1,.,0,2*,0,0.078
CC1(C)Cc2cccc(C(=O)NC3CCN(Cc4ccccc4)CC3)c2O1,0,2,20,.,.,.,.
O=S(=O)(c1ccc(S(=O)(=O)N(Cc2cccs2)CC2CCCO2)cc1)N1CCCCC1 (centres undefined),1,1,.,4,-0.92,1,.
COc1cc(/C=C/[N+](=O)[O-])ccc1OCc1cccc(C(=O)O)c1,0,1,4,12,-6*,1,0.037*
O=C(c1cc2nc(C3CC3)cc(C(F)(F)F)n2n1)N1CCCC1,1,1,.,8,6.9*,1,0.079
c1coc(CNc2ncnc3sc4c(c23)CCCCC4)c1,-1,-2,.,17,.,0,0.062*
O=C(COC(=O)/C=C/c1ccc([N+](=O)[O-])cc1)NCc1ccc2c(c1)OCO2,0,1,7,.,.,.,0.079
O=C1CC(/C=C/c2ccc(Cl)cc2)=Nc2ccccc2N1,3,5,7,3,-3.4*,1,0.059*
Nc1nc(C23CC4CC(CC(C4)C2)C3)[nH]c(=O)n1,0,0,19,.,.,.,.
Cc1ccc(C(=O)N2CCc3ccccc32)o1,0,-3,4,-3,-0.51,0,.
Cc1ccc(CNC(=O)Cc2ccc(-n3cccc3)cc2)cc1,1,1,15,-2,2.5,0,.
Cc1ccccc1OCCN(C#N)c1nc(N(C)C)nc(N(C)C)n1,0,-1,27,12,-0.0029,1,.
COC(=O)CCN(C(=O)c1ccc(N2CCCCC2)c([N+](=O)[O-])c1)c1ccccn1,1,0,-7,5,-2.1*,2,0.067*
SMILES,TRPML3 ag,TRPN1 ag,Calb biofilm kill,ABCG2 inh,ROMK mod,ABCB1 inh,ROMK retest
N#Cc1cc(C(=O)c2ccccc2O)cn(-c2nccs2)c1=O,34*,47*,19,0,-8.4*,0,0.025*
CCOc1ccccc1OCCCNCc1ccco1,-1,1,7,2,-1.2,1,.
COc1cc(CCC(=O)N2CCN(c3ncccn3)CC2)cc(OC)c1OC,0,-1,8,4,0.74,1,.
O=C1CC(c2ccc(OCCCCCOc3ccc(C4CC(=O)NC4=O)cc3)cc2)C(=O)N1 (centres undefined),3,7,9,2,-3.5*,0,0.06*
O=C(Cc1ccccc1)Nc1ccccc1N1CCOCC1,1,-2,.,1,.,0,.
O=C(NCc1cccnc1)/C(=C\c1ccc(-c2cccc(Cl)c2)o1)S(=O)(=O)c1ccccc1,0,1,20,6,-4.8*,2,0.05*
COc1ccc(S(=O)(=O)N(C)CC(=O)NCCC2=CCCCC2)cc1,0,1,.,2,.,1,0.069*
CCOC(=O)c1c(NC(=O)C[n+]2ccc(Cc3ccccc3)cc2)sc(C)c1C,0,-2,19,-5,-3.8*,-2,0.061*
CCN1/C(=C/C(C)=O)Sc2ccc(OC)cc21,0,1,.,7,.,1,.
N=c1c2c(-c3ccccc3)c(-c3ccccc3)n(Cc3ccco3)c2ncn1CCCn1ccnc1,0,-1,8,0,-5.6*,0,0.048*
Cc1cccc(NC(=O)c2cc([N+](=O)[O-])ccc2NCC2CCCO2)n1 (centres undefined),0,-1,2,33,-2.2,3,.
CC(C)Cn1cnc2c(c(-c3ccccc3)c(-c3ccccc3)n2Cc2ccco2)c1=N,0,-2,.,2,-4.3*,2,0.044*
O=C(NC1CCS(=O)(=O)C1)c1cc(-c2ccccc2)nc2ccccc12 (centres undefined),-2,2,0,3,-0.21,1,.
O=C(Nc1ccccc1N1CCN(c2ccccc2)CC1)c1ccccc1,0,0,15,14,-0.48,9,.
O=C(NCC(O)CO)c1ccc2[nH]c3ccccc3c2c1 (centres undefined),1,0,12,0,.,0,0.077
CC(C)CCN(C)C1CCN(S(=O)(=O)c2cccc(C(F)(F)F)c2)CC1,0,1,.,1,-2.9*,0,0.072
CC(=O)Oc1c(S(=O)(=O)c2ccc(C)cc2)c(C)nn1C(C)(C)C,3,1,.,3,-0.35,1,.
COc1ccc(N2CCN(C(=O)c3ccc(N(C)S(=O)(=O)c4ccc(OC)cc4)cc3)CC2)cc1,2,2,3,5,-14*,0,?
